# Data from paper PMC7072008 (ACS infectious diseases, 2020).
# Where two headings read alike, the source gives them in different places.
# Legend:
# [1] = biological target: T1, TGR (DTNB reducing activity) (Schistosoma mansoni, UniProt Q962Y6); assay: TGR inhibition confirmatory assay, DTNB reduction; format: biochemical
# T1 sequence (Q962Y6 1-598): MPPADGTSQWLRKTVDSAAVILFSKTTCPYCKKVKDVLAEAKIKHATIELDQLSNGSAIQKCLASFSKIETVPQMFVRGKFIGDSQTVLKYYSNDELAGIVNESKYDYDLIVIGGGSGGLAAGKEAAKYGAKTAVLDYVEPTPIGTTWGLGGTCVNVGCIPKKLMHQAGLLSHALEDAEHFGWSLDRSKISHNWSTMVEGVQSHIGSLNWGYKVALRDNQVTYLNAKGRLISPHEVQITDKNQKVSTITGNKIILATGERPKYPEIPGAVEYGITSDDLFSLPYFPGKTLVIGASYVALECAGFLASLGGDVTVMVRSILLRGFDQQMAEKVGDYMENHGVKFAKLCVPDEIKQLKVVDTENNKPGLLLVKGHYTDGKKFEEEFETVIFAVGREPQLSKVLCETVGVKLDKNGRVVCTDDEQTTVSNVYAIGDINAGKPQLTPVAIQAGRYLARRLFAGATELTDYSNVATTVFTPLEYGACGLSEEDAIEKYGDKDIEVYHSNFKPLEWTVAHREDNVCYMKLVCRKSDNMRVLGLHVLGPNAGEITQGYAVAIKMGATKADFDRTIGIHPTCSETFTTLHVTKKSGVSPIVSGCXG
# [2] = biological target: T2, TGR (GSSG reducing activity) (Schistosoma mansoni, UniProt Q962Y6); assay: TGR inhibition assay, GSSG reduction; format: biochemical; settings: read-out: IC50 (GSSG); GSSG as substrate
# T2 sequence (Q962Y6 1-598): T1 sequence (Q962Y6 1-598)
# How it was run: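 Recombinant wild-type S. mansoni TGR (selenoprotein) was expressed in E. coli BL21 (DE3) with a His-SUMO tag. The tag was removed, leaving Gly-Ser-His at the N-terminus. Inhibition was measured as enzymatic GSSG reduction, run in triplicate.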
# [3] = test system: S. mansoni adult worms; assay: Ex vivo adult worm killing, continuous exposure; set-up: species or system Schistosoma mansoni; settings: for LD50 against S. mansoni adult worms: 5 days incubation, media and compounds replaced daily
# [4] = test system: S. haematobium adult worms; assay: Ex vivo adult worm killing, continuous exposure; settings: 10 μM
# [5] = test system: S. mansoni juvenile worms; assay: Ex vivo juvenile worm killing, continuous exposure; set-up: species or system Schistosoma mansoni
# [6] = test system: S. mansoni schistosomula; assay: Schistosomula; set-up: species or system Schistosoma mansoni
# [7] = test system: S. mansoni adult worms; assay: Brief; set-up: species or system Schistosoma mansoni
# [8] = biological target: T3, hGR (Homo sapiens, UniProt P00390); assay: Inhibition of human glutathione reductase; format: biochemical; settings: for Inhibition of hGR: at 2 mM (concentrations as high as 2 mM); for IC50: read-out: hGR IC50; for hGR IC50 fold higher than for TGR: selectivity TGR versus hGR
# T3 sequence (P00390 44-522): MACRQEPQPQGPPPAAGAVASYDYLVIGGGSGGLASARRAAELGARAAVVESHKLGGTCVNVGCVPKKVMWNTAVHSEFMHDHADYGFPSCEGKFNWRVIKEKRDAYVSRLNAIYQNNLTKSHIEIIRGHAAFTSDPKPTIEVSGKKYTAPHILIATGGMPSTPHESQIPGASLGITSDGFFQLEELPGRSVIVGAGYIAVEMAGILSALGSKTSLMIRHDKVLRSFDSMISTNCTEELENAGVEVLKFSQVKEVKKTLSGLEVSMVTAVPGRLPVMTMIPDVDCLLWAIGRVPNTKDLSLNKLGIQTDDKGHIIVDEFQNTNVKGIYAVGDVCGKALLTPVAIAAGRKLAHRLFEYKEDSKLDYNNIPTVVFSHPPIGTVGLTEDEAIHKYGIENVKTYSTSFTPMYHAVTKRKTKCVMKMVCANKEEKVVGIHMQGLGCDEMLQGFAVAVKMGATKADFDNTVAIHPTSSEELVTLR
# [9] = test system: Schistosoma mansoni TGR; settings: read-out: TGR IC50 qHTS, cited from earlier work
# [10] = biological target: T4, TGR (Schistosoma mansoni, UniProt Q962Y6); assay: TGR dimer/monomer analysis by native PAGE; settings: native PAGE after reaction with compound
# T4 sequence (Q962Y6 1-598): T1 sequence (Q962Y6 1-598)
# [11] = cited from earlier work
# [12] = biological target: TGR activities (DTNB and GSSG reduction) in S. mansoni adult worms (Schistosoma mansoni, UniProt Q962Y6); assay: TGR activity in homogenates of treated worms; settings: worms cultured in 50 μM compound, harvested before any worm death
# How it was run: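 Adult S. mansoni from infected Swiss-Webster mice, about 10 worm pairs per 1 mL RPMI with 10% FCS, 10 mM glutamine and penicillin/streptomycin, pre-cultured 24 h. Exposed to 50 μM compound in DMSO, refreshed daily; DMSO controls. Worms collected at set times, washed, homogenized and centrifuged; protein measured. NADPH-dependent DTNB and GSSG reduction assayed in triplicate versus time-matched controls.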
# [13] = test system: S. japonicum adult worms; assay: Ex vivo adult worm killing, continuous exposure; settings: 12.5 μM, 120 h
# [14] = biological target: T4, TGR; assay: NADPH oxidase activity of inhibited TGR; format: biochemical; settings: for H2O2 production compared with untreated TGR: Amplex Red and horseradish peroxidase
# [15] = test system: Vero cells
# [16] = biological target: T4, TGR; assay: NADPH-dependence and reversibility of TGR inhibition; format: biochemical; settings: incubation with NADPH, activity 30 minutes and 3 hours after desalting
# [17] = test system: Schistosoma mansoni; settings: overnight exposure; cited from earlier work
# [18] = read-out: IC50 (DTNB), DTNB as substrate
# [19] = read-out: TGR IC50 Confirm, confirmatory assay
# [20] = 20 μM, then 5 days in media without compound
# [21] = PubChem BioAssay, ref AID485364
# [22] = 50 μM, then 5 days in media without compound
# [23] = 100 μM, then 5 days in media without compound
Structure (SMILES),"IC50 [1, 18] [nM]","IC50 [1, 19] [nM]",IC50 [2] [nM],LD50 against S. mansoni adult worms [3] [µM],"Sm juvenile, dead ([5]; 10 μM, 120 h)","Sm Somula, dead ([6]; 10 μM, 24 h)","S. mansoni adult worm killing after 1 hr exposure [7, 20]",Inhibition of hGR [8],"IC50 [9, 21] [nM]","S. mansoni adult worm killing after 1 hr exposure [7, 22] [%]","S. mansoni adult worm killing after 1 hr exposure [7, 23] [%]",also measured
COC(=O)CS(=O)(=O)c1nnc(C(Cc2ccccc2)NC(=O)OC(C)(C)C)o1 (stereo not shown) [Compound 1],330 ± 70,330,390 ± 70,8.41,10 μM 120 h 39% d^‡,10 μM 24 h 99% d^‡,60%,did not inhibit,–,–,–,"Adult worms Sh, dead ([4]; 144 h): 10 μM 144 h 67% d^‡"
CCN(c1ccccc1)S(=O)(=O)c1ccc(NC(=O)c2nc(S(C)(=O)=O)ncc2Cl)cc1 [Compound 2],210 ± 20,210,230 ± 30,9.07,–,10 μM 24 h 100% d^‡,40%,did not inhibit,398,–,–,"Sm juvenile, dead ([5]; 10 μM, 24 h): 10 μM 24 h 100% d^‡"
O=c1c(Cl)c(-n2cc(CO)nn2)cnn1-c1ccccc1 [Compound 3],2840 ± 80,2840,2490 ± 110,4.9,–,10 μM 24 h 100% d^‡,about 10%,19%,–,80,–,"Adult worms Sm, dead ([3]; 10 μM, 72 h): 10 μM 72 h 100% d^‡; Adult worms Sh, dead ([4]; 96 h): 10 μM 96 h 100% d^‡; Sm juvenile, dead ([5]; 10 μM, 48 h): 10 μM 48 h 100% d^‡; IC50 ([9]; ref Li et al. 2015 [18]): 6300 nM"
"O=[N+]([O-])c1ccc2c(c1)S(=O)(=O)C=C2 [Compound 4, Stattic]",2010 ± 140,2010,2200 ± 200,7.08,–,10 μM 24 h 100% d^‡,about 10%,–,–,100,–,"Adult worms Sm, dead ([3]; 10 μM, 144 h): 10 μM 144 h 76% d^‡; Sm juvenile, dead ([5]; 10 μM, 72 h): 10 μM 72 h 100% d^‡; IC50 [8]: 30700 nM; hGR IC50 fold higher than for TGR [8]: 15 fold; Monomer formation of TGR [10]: No evidence for monomer formation; IC50 ([9]; ref Li et al. 2015 [18]): 5440 nM; Tolerability in animal models ([11]; animal models of different diseases): well tolerated"
"COc1ccc([N+](=O)[O-])c(S(=O)(=O)c2ccc(Cl)cc2)n1 [Compound 5, TRi-1]",60 ± 10,60,50 ± 10,10.1,10 μM 120 h 57% d^‡,10 μM 24 h 100% d^‡,about 10%,–,100,60,–,IC50 [8]: 104000 nM; hGR IC50 fold higher than for TGR [8]: 1700 fold; Tolerability in animal models ([11]; in vivo): well tolerated
CCOC(=O)C(C(=O)OCC)c1cc(Br)c2noc3c2c1C(=O)c1ccccc1-3 [Compound 6],140 ± 10,140,150 ± 20,–,–,–,–,25%,631,–,–,"S. mansoni adult worm killing after 1 hr exposure ([7]; all concentrations tested (10, 20, 50, 100 μM)): no worm killing; Inhibition of TGR activity (DTNB and GSSG reduction) in worm homogenates [12]: ~ 60%"
Oc1ccc(CNc2cccc(C(F)(F)F)c2)c2cccnc12 [Compound 7],90 ± 20,90,130 ± 30,18.2,–,–,10%,did not inhibit,316,–,80,"Adult worms Sm, dead ([3]; 12.5 μM, 120 h): 12.5 μM 120 h 43% d^‡; Adult worms Sj, dead [13]: 12.5 μM 120 h no killing; Sm juvenile, dead ([5]; 12.5 μM, 120 h): 12.5 μM 120 h 8% d^‡; Sm Somula, dead ([6]; 12.5 μM, 120 h): 12.5 μM 120 h 61% d^‡; H2O2 production compared with untreated TGR [14]: less H2O2 than untreated TGR; Induction of NADPH oxidase activity in TGR (NADPH consumption, superoxide production) ([14]; TGR 500 nM, NADPH 100 μM, 30 min, 20 μM for 1, 2, 5-8, 50 μM for 3 and 4, desalted): lowest NADPH oxidase activity; Decrease of NADPH consumption compared with uninhibited TGR ([14]; after treatment and desalting): about 50%; Cytotoxicity against mammalian cells compared with schistosome worms [15]: notable exception"
COc1ccc(C(Nc2cc(C)ccn2)c2ccc3ccc(C)nc3c2O)cc1 (stereo not shown) [Compound 8],130 ± 40,130,330 ± 50,12.4,10 μM 120 h 24% d^‡,–,10%,did not inhibit,398,–,30,"Adult worms Sm, dead ([3]; 12.5 μM, 120 h): 12.5 μM 120 h 53% d^‡; Adult worms Sj, dead [13]: 12.5 μM 120 h 56% d^‡; Sm Somula, dead ([6]; 10 μM, 120 h): 10 μM 120 h 20% d^‡; Reversibility of TGR inhibition [16]: reversible inhibition; H2O2 production compared with untreated TGR [14]: same low amounts of H2O2 as untreated TGR"
"Cc1c(-c2cnccn2)ssc1=S [oltipraz, reference compound]",–,–,–,2,–,–,–,–,–,–,–,–
"O=C(C1CCCCC1)N1CC(=O)N2CCc3ccccc3C2C1 (stereo not shown) [praziquantel, reference compound]",–,–,–,0.5,–,–,–,–,–,–,20,LD50 of praziquantel [17]: 40 µM
